Scp-1 inhibitor: Scp-1 (human) phosphatase inhibition | Q9GZU7 | Recombinant Scp1, phosphopeptide, malachite green phosphate absorbance | inhibition, % at 20 µM | hit rate 0.88% among 340,000 | AID 493091;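 active means inhibition above about 50% at 20 µM, limit read from the data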;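 further: plate controls were DMSO wells with enzyme for no effect and wells lacking enzyme for full effect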
Target sequence (Q9GZU7 76-261 limits assumed): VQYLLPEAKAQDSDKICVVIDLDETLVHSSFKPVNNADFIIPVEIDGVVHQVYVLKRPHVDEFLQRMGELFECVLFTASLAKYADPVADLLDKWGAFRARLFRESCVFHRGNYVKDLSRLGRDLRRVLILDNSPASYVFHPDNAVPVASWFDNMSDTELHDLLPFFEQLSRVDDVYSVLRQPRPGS
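Incubation: 45 min enzyme reaction at room temperature / System: truncated SCP-1 phosphatase (76-261aa) / Reagent: Phospho 17-mer peptide substrate / Buffer or medium: Acidic Tris acetate buffer with magnesium and detergent / Signal: absorbance at 630 nm / Doses: one concentration, 20 µM, with 1.0% DMSO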
STEP inh: inhibitors of human striatal-enriched phosphatase STEP. P54829. AID 588621. inhibition, % at 20 µM. recombinant STEP, OMFP fluorogenic substrate, fluorescence. hit rate 0.25% among 360,000;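 active means inhibition at 20 µM, scaled per plate between control wells, above about 37%, limit read from the data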;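 further: 0% = DMSO with enzyme and substrate and 100% = substrate only without enzyme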
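Material: STEP (striatal-enriched tyrosine phosphatase) enzyme, cell-free | Medium: 50 mM Bis-Tris pH 6.0 with 2.5 mM DTT and 0.005% Tween 20 | Read-out: Percent inhibition scaled to no-enzyme and uninhibited-enzyme controls, plate-pattern corrected | Signal: Fluorescence read at 480 nm ex / 540 nm em | Times: 20 min reaction, room temperature, in the dark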
SUMO1 PPI mod: SUMO1-SIM interaction modulation. SUMO1 binding to a labelled peptide, TR-FRET, 1 h. P63165. inhibition, % at 20 µM. hit rate 0.33% among 360,000; in the data active means inhibition above about 37%
Target sequence (P63165 whole entry, looked up): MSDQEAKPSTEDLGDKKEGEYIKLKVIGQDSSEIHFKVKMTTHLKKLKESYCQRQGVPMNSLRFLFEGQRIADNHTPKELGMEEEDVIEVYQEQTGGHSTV
DNMT1 block: inhibitors of human DNMT1. P26358. DNMT1 molecular beacon, Hinp1I cleavage, fluorescence. inhibition (reported as % activation of signal), % at 10 µM. hit rate 0.83% among 360,000; in the data active means inhibition above about 50%
LMPTP inh: LMPTP (human) inhibition. P24666. recombinant LMPTP-A, OMFP fluorogenic substrate, fluorescence intensity. inhibition, % at 20 µM. hit rate 0.22% among 360,000. AID 651560;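 active means compounds that cut the enzyme signal by at least half of the control window in the single-dose screen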;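 further: plate controls were DMSO wells with enzyme plus substrate for no effect and substrate without enzyme for full effect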
Target sequence (P24666 whole entry, looked up): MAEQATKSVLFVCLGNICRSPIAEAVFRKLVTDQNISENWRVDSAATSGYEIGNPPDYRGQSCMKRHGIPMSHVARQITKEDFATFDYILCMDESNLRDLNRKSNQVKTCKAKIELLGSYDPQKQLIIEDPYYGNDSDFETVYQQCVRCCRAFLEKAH
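Assay system: LMPTP-A enzyme. Input: 0.625 nM LMPTP-A final. Probe or stimulus: 400 µM OMFP. Compound dosing: single 20 µM dose. Schedule: 50 min dark incubation at room temperature. Detection: fluorescence intensity of OMFP turnover product. Read-out: percent inhibition versus substrate-only and uninhibited controls. Benchmarks: no-enzyme low control, uninhibited high control.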
CFTR F508del cor: correctors of CFTR F508del function in bronchial epithelial cells; CFBE cells, YFP halide quenching; stimulated with forskolin plus potentiator P3; % fluorescence drop versus neutral controls; activity (quench increase), % at 7.58 µM; hit rate 0.36% among 350,000; AID 720511;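 active means mean added fluorescence quench of at least 8% versus neutral control, with both replicates also reaching 8%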;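 further: cells transiently co-express mutant CFTR-F508del with the halide-sensitive YFP; corrector assay measuring rescue of mutant channel to the surface after 24 h compound exposure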
STEP conf: STEP (human) phosphatase inhibition, single concentration confirmation | shares compounds with STEP inh | recombinant STEP, OMFP fluorogenic substrate, fluorescence | inhibition, % at 20 µM | hit rate 32% among 520; call rule not given here;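 further: 0% = enzyme with substrate plus DMSO and 100% = substrate without enzyme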
Active calls of the source: *. This is a sample that favours compounds with a hit; in the whole collection about 1.6% have one here.

Screening COc1ccccc1OCC(=O)Nc1ccncc1 returned Scp-1 inhibitor -6, STEP inh 0, SUMO1 PPI mod 5, DNMT1 block 1, LMPTP inh -3 and CFTR F508del cor -1.
For O=C(Nc1nnc(-c2ccc(Cl)cc2)o1)c1nc2ccccc2s1 the results were Scp-1 inhibitor -10, STEP inh 72*, SUMO1 PPI mod 7, DNMT1 block -12, LMPTP inh 15, CFTR F508del cor -2 and STEP conf 5.
For Cc1ccc(S(=O)(=O)N(C)C[C@@H]2Oc3ccc(NS(=O)(=O)c4c(C)noc4C)cc3C(=O)N([C@@H](C)CO)C[C@H]2C)cc1 the results were CFTR F508del cor 0.
`N/C(=N\OC(=O)CCCc1ccccc1)c1cccc([N+](=O)[O-])c1` gave Scp-1 inhibitor -10, STEP inh 55*, SUMO1 PPI mod -22, DNMT1 block -3, LMPTP inh 2 and STEP conf 15.
`CNC(=O)C[C@H]1CC[C@@H]2[C@H](COc3ccc(NC(=O)Nc4ccccc4F)cc3C(=O)N2C)O1` gave CFTR F508del cor 1.
COC(=O)c1c(NC(=O)Cc2ccccc2)sc2c1CC(C)(C)NC2(C)C was read as Scp-1 inhibitor 0, STEP inh 51*, SUMO1 PPI mod 1, DNMT1 block 1, LMPTP inh -1, CFTR F508del cor 0 and STEP conf 20.
`COc1ccc(NC(=S)N(CCCN2CCC(C)CC2)Cc2cccs2)cc1Cl` gave Scp-1 inhibitor -4, STEP inh 56*, SUMO1 PPI mod -2, DNMT1 block -3, LMPTP inh 0, CFTR F508del cor 4 and STEP conf 27*.
`C[C@H](CO)N1C[C@H](C)[C@H](CN(C)Cc2ccc(Oc3ccccc3)cc2)OCc2ccccc2-c2c(n(C)c3ccccc23)C1=O` gave CFTR F508del cor -2.
For COc1ccc2c3c([nH]c2c1)C(C)N(C(C)=O)CC3 (stereo not drawn) the results were Scp-1 inhibitor -11, STEP inh -2, SUMO1 PPI mod 0, DNMT1 block 0, LMPTP inh 1 and CFTR F508del cor 2.
O=C(NCc1ccc2c(c1)OCO2)c1ccccc1Cl was read as Scp-1 inhibitor 1, STEP inh -1, SUMO1 PPI mod 2, DNMT1 block 2 and LMPTP inh -1.
COc1ccc(NC(=O)Nc2ccc3c(c2)CC(=O)N([C@@H](C)CO)C[C@@H](C)[C@@H](CN(C)S(=O)(=O)c2ccc(F)cc2)O3)cc1 was read as CFTR F508del cor 0.
For CC(C)=CCC/C(C)=C/CC/C(C)=C/CC/C(C)=C/CC1=C(C)C(=O)c2ccccc2C1=O the results were Scp-1 inhibitor -1, STEP inh 0, SUMO1 PPI mod -9, DNMT1 block -4, LMPTP inh 0 and CFTR F508del cor -3.
`C=CCn1c(SCCN2CCOCC2)nc2c1c(=O)[nH]c(=O)n2C` gave Scp-1 inhibitor -4, STEP inh 2, SUMO1 PPI mod -5, DNMT1 block 2 and LMPTP inh -2.
For Cc1ccccc1S(=O)(=O)NCC[C@@H]1CC[C@@H](NC(=O)C2CC2)[C@H](CO)O1 the results were CFTR F508del cor 0.
`C[C@H]1CN([C@@H](C)CO)C(=O)c2cccc(NS(=O)(=O)c3cn(C)cn3)c2O[C@H]1CN(C)Cc1ccc2c(c1)OCO2` gave CFTR F508del cor -1.
Screening C[C@H](CO)N1C[C@H](C)[C@@H](CN(C)C(=O)Nc2ccccc2)Oc2ccc(NC(=O)Nc3ccc(F)cc3)cc2C1=O returned CFTR F508del cor 2.
Screening COC(=O)Nc1sc2c(c1C(N)=O)CCC(C)C2 (stereo not drawn) returned Scp-1 inhibitor -3, STEP inh 97*, SUMO1 PPI mod 2, DNMT1 block 1, LMPTP inh 2, CFTR F508del cor 2 and STEP conf 80*.
For C=CCC[C@H](Cc1ccc(F)cc1)C(=O)OC[C@H](Cc1c[nH]c2ccccc12)NC(=O)[C@H](CC=C)CC(=O)N(CCO)Cc1ccccc1 the results were Scp-1 inhibitor -18, STEP inh 1, SUMO1 PPI mod 3, DNMT1 block -32, LMPTP inh 6 and CFTR F508del cor 3.
`Cc1cccc(C(=O)NCC(=O)N(C)Cc2nc3ccccc3c(=O)[nH]2)c1` gave Scp-1 inhibitor -2, STEP inh 97*, SUMO1 PPI mod 0, DNMT1 block 3, LMPTP inh 0, CFTR F508del cor 0 and STEP conf 5.
NS(=O)(=O)c1ccc(NC(=S)N2CCC(Cc3ccccc3)CC2)cc1 was read as Scp-1 inhibitor -6, STEP inh 80*, SUMO1 PPI mod 5, DNMT1 block 2, LMPTP inh 3, CFTR F508del cor 3 and STEP conf 31*.
For CCC(CC)c1nnc(NC(=O)c2cc(C(=O)OC)cc([N+](=O)[O-])c2)s1 the results were Scp-1 inhibitor -9, STEP inh 97*, SUMO1 PPI mod -17, DNMT1 block 7, LMPTP inh 1 and STEP conf 69*.
Screening CCc1ccccc1NC(=O)N1CCCC(CCC(=O)N(C)CCc2ccccn2)C1 (stereo not drawn) returned Scp-1 inhibitor -4, STEP inh 117*, SUMO1 PPI mod 2, DNMT1 block 1, LMPTP inh 1, CFTR F508del cor 3 and STEP conf 12.
For COc1cccc(C(=O)/C=C/Nc2ccc(S(=O)(=O)Nc3onc(C)c3C)cc2)c1 the results were Scp-1 inhibitor -2, STEP inh 43*, SUMO1 PPI mod 3, DNMT1 block -4, LMPTP inh 3 and STEP conf 7.
For C[C@H]1CN([C@@H](C)CO)C(=O)c2cccc(NC(=O)CCCCCC(=O)Nc3ccccc3N)c2O[C@@H]1CN(C)C(=O)Nc1ccc2c(c1)OCO2 the results were CFTR F508del cor 0.
Screening COc1cc(/C=C2\SC(=S)N(C(C(=O)O)c3ccccc3)C2=O)cc(OC)c1OC (stereo not drawn) returned Scp-1 inhibitor -2, STEP inh -2, SUMO1 PPI mod -14, DNMT1 block 5, LMPTP inh 3 and CFTR F508del cor -3.
For NS(=O)(=O)c1ccc(NC(=S)NC2CCCCC2)cc1 the results were Scp-1 inhibitor 1, STEP inh 60*, SUMO1 PPI mod 0, DNMT1 block 0, LMPTP inh 0, CFTR F508del cor 0 and STEP conf 24.
Cc1nn(C)cc1/C=N/NC(=S)Nc1ccccc1 was read as Scp-1 inhibitor -7, STEP inh 76*, SUMO1 PPI mod 1, DNMT1 block -2, LMPTP inh 1 and STEP conf 50*.
For CC(=O)Nc1cc(-c2nn(C)c(=O)c3ccccc23)ccc1N1CCOCC1 the results were Scp-1 inhibitor -4, STEP inh -4, SUMO1 PPI mod -7, DNMT1 block 4 and LMPTP inh -1.
`S=C(NCCCN1CCOCC1)Nc1cccc(-c2nnc3n2CCCCC3)c1` gave Scp-1 inhibitor -1, STEP inh 42*, SUMO1 PPI mod 2, DNMT1 block 12, LMPTP inh 0, CFTR F508del cor -2 and STEP conf 23.
`CCCCn1c(NCc2ccccc2NS(=O)(=O)c2ccc(C)cc2)nc2ccccc21` gave Scp-1 inhibitor 8, STEP inh 2, SUMO1 PPI mod 3, DNMT1 block -2 and LMPTP inh 4.
For CO[C@H]1CN(C)C(=O)c2cc(NC(=O)c3ccccc3F)ccc2OC[C@H](C)N(C(C)=O)C[C@@H]1C the results were CFTR F508del cor 0.
